Source: PubChem BioAssay (Broad Institute)
Env fusion inh: HIV envelope-mediated fusion inhibition. HeLa-JRFL Env/CEM21 cell fusion, luciferase. inhibition, % at 12.3 µM. 360,000 tested, 1.1% active. AID 651610;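 active means mean replicate inhibition score of at least 50 and every replicate individually at or above 50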;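 further: 0% = plate neutral controls and 100% = maraviroc near 300 nM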
CDK5 inh: inhibitors of human CDK5/p35 kinase; Q00535+Q15078; Recombinant CDK5/p35, ADP-Glo luminescence, 60 min; inhibition, % at 10 µM; 330,000 tested, 0.01% active; AID 488839;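 active means highest replicate inhibition of at least 50% and at least 75% of replicates reaching 50%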;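 further: plate controls were DMSO neutral control for no effect and GW8510 at 10 µM for full effect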
Cneo AK release: causes C. neoformans cell lysis. adenylate kinase release luminescence, 4 h; normalised: neutral wells 0, clomiphene wells 100. lysis activity, % at 15 µM. 360,000 tested, 0.2% active;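 active means mean lysis activity across replicates of at least 80%, whatever share of replicates individually reach that level; inactive means mean lysis activity below 80%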
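Material: C. neoformans cells | Amount: Yeast cell density of 5 × 10^6 cells/mL | Medium: Fresh YPD growth medium | Dosing: Single dose | Times: Static 4 h at 37 °C with compound, 1 h detection | Detection: AK luminescence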
dFosB act: enhances mouse delta FosB homodimer DNA binding | P13346 | purified delta FosB, TAMRA-CDK5 oligo fluorescence polarization; percent of positive-control signal above neutral wells | activation, % at 25 µM | 340,000 tested, 0.99% active | AID 493131;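 active means mean activation above about 17%, with every replicate also reaching it, limit read from the data, passing the limit was not always enough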
Target sequence (P13346 whole entry, looked up): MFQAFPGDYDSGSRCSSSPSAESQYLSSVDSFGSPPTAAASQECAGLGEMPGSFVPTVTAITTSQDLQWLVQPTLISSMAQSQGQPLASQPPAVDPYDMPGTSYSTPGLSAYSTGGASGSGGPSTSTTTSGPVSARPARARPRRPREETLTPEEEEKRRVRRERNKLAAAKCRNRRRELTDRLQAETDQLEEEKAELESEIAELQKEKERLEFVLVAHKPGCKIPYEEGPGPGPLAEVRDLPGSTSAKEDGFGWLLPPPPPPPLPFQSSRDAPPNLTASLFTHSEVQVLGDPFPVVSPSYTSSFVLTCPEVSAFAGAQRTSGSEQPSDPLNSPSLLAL
PAX8 reporter: PAX8 transcriptional activity inhibition; RMG-I TPO-luciferase reporter, SteadyGlo, 24 h; inhibition, % at 12.6 µM; 360,000 tested, 1.2% active;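 active means mean replicate inhibition at least 60% with every replicate also reaching 60%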;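 further: luciferase light reporting Pax8 driven TPO promoter activity; plate controls were median of neutral control wells for no effect and mitoxantrone controls for full effect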
GSIS activator: GLuc luminescence reporter in INS-1E cells, primary screen for activators of glucose-dependent secretion of insulin; activation, % at 16.6 µM; INS-1E GLuc reporter insulin secretion, 2-3 h; 370,000 tested, 0.61% active;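 active means lowest replicate activation of at least 40%, so every replicate reaches that level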;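 further: 0% = median of neutral control wells and 100% = median of IBMX positive control wells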
The depositor's hits bear a star; nt = no result given; ! = not active in a repeat; [ ] = dose if it differs, or a comment. Compounds with a hit are over-represented: about 2.9% of the library has one in this group of screens.

SMILES | Env fusion inh | CDK5 inh | Cneo AK release | dFosB act | PAX8 reporter | GSIS activator
COCCN(C(=O)COC(=O)c1ccc(C=O)cc1)c1c(N)n(Cc2ccccc2)c(=O)[nH]c1=O | 58.3* | 2.0 | 5.3 | -2.1 | -6.0 | 20.8
C[C@@H]1CN([C@H](C)CO)C(=O)c2cc(C#Cc3ccccc3F)cnc2O[C@H]1CN(C)S(=O)(=O)c1ccccc1F | 32.1[16.7 µM] | nt | -0.4 | nt | nt | -11.1
CC(=O)Nc1ccc(/C=N/NC(=O)CC2CCCCC2)cc1 | -0.5 | nt | -0.9 | nt | -12.1 | -2.3
Cc1ccc(C(C)C)c(OCCNCCc2ccccc2)c1 | 23.0 | -3.4 | 6.4 | -7.9 | -6.8 | 137.2*
COc1c(O)cc2oc(-c3ccc(O)cc3)cc(=O)c2c1O | -485.1 | 10.1 | -4.4 | 5.8 | -144.9 | -13.2
N/C(=N\OC(=O)c1ccccc1)c1ccccn1 | -14.6 | 26.5 | -6.7 | -4.0 | 16.5 | 8.0
C[C@@H]1CN([C@H](C)CO)C(=O)c2cc(NC(=O)c3ccccc3)ccc2O[C@@H](C)CCCCO[C@H]1CN(C)C(=O)Nc1ccc2c(c1)OCO2 | 8.4[16.7 µM] | nt | -0.1 | nt | -4.5 | -2.4
CCN(CC)CCNC(=S)Nc1ccc2nc(N3CCOCC3)cc(C)c2c1 | 1.2 | -1.1 | 0.9 | -12.4 | -13.4 | 20.7
COc1ccc(C#Cc2ccc3c(c2)O[C@H](CN(C)C(C)=O)[C@H](C)CN([C@H](C)CO)S3(=O)=O)cc1 | 13.2[16.7 µM] | nt | -1.1 | nt | nt | -0.5
CN1C(=O)c2cc(NC(=O)Cc3cccs3)ccc2OC[C@H]2O[C@H](CC(=O)NCc3ccc(-c4ccccc4)cc3)CC[C@H]21 | -23.6[16.7 µM] | nt | -3.9 | nt | 1.7 | -8.3
CC(C)C[C@@H](COCc1ccc(C(F)(F)F)cc1)N1CCN(C(=O)c2ccc(C(F)(F)F)cc2)CCC1=O | 46.4 | nt | nt | nt | 18.0 | 3.2
COc1ccc2ncn(-c3ccccc3)c2c1 | 68.4* | 0.2 | 2.1 | -2.6 | nt | nt
O=C(C[C@H]1CC[C@@H](NS(=O)(=O)c2cccc(F)c2)[C@@H](CO)O1)N1CCCCC1 | -27.3[16.7 µM] | nt | 1.0 | nt | 0.4 | -2.5
CN1C(=O)c2cc(NC(=O)NCc3ccccc3)ccc2OC[C@@H]2O[C@@H](CC(=O)O)CC[C@H]21 | -15.2[16.7 µM] | nt | 1.8 | nt | -3.0 | -1.5
Cc1ccc(S(=O)(=O)Nc2cccc3cccnc23)c([N+](=O)[O-])c1 | -25.8 | 0.7 | 4.2 | -7.7 | 71.0* | 6.4
CCOc1ccc(C(=O)O/N=C(\N)c2ccccn2)cc1 | 63.3* | 10.3 | -11.2 | -0.3 | 128.1* | -2.0
Oc1ccc(CNc2ccccc2F)c2cccnc12 | 114.0*! | 0.5 | 3.3 | -1.7 | 86.7* | -2.1
C[C@H]1CN([C@@H](C)CO)C(=O)c2cc(C#Cc3ccccn3)cnc2O[C@@H]1CN(C)C(=O)c1ccccn1 | 5.5[16.7 µM] | nt | 2.5 | nt | nt | 12.3
C[C@@H]1CCCCO[C@@H](CN(C)Cc2ccc3c(c2)OCO3)[C@H](C)CN([C@H](C)CO)C(=O)c2cc(NC(=O)Nc3cccc4ccccc34)ccc2O1 | 1.3[16.7 µM] | nt | 4.6 | nt | 37.1 | -22.8
Cc1cccc(OCc2nnc(SCC(=O)N3CCCC3)o2)c1 | -6.2 | 6.7 | 0.8 | -0.5 | -18.3 | -0.6
N#CC(C#N)=C(Nc1ccc(F)cc1)SCc1cccc(Br)c1 | 65.0* | -2.3 | -17.2 | 4.5 | 84.9* | -10.3
CNC(=O)c1cc(NC(=O)CCn2nc(-c3ccc(C)cc3)c3ccccc3c2=O)ccc1OC | 62.4* | nt | -0.9 | nt | 10.1 | 10.9
C[C@H](CO)N1C[C@H](C)[C@H](CN(C)C(=O)C2CC2)Oc2ncc(C#CCc3ccccc3)cc2C1=O | 1.2[16.7 µM] | nt | -10.0 | nt | nt | 16.7
CCN(CC)S(=O)(=O)c1ccc(N/N=C/c2ccc(O)cc2O)nc1 | 22.7 | 3.9 | nt | 5.5 | 72.4* | -11.2
O=[N+]([O-])c1cccc(COc2cccc(CN3CCCC3)c2)c1 | 59.5* | 0.7 | 0.8 | 1.3 | -21.0 | 9.4
SMILES | Env fusion inh | CDK5 inh | Cneo AK release | dFosB act | PAX8 reporter | GSIS activator
CCCC(=O)N(Cc1cc(=O)[nH]c2ccccc12)c1ccc(C)cc1C | 0.1 | 0.2 | 1.7 | -14.0 | 23.6 | -3.4
NC(=O)c1cc2cc(Cl)ccc2o/c1=N/NC(=O)c1cccs1 | -22.4 | 0.9 | -2.6 | -14.9 | -9.4 | 42.7*
CCCN1[C@@H]2Cn3c(ccc(-c4ccncc4)c3=O)[C@H]1[C@@H](C(=O)NCC1CC1)[C@@H]2CO | nt | nt | -0.7 | nt | -4.1 | -0.6
Cc1ccc(S(=O)(=O)N(C)C[C@@H]2Oc3ccc(NC(=O)Nc4cccc5ccccc45)cc3CC(=O)N([C@@H](C)CO)C[C@@H]2C)cc1 | 56.4*[16.7 µM] | nt | 1.4 | nt | nt | 4.1
C[C@H]1CN([C@@H](C)CO)C(=O)Cc2cc(N(C)C)ccc2O[C@H]1CN(C)Cc1ccc(Cl)c(Cl)c1 | 58.4*[16.7 µM] | nt | nt | nt | -14.0 | 10.6
c1ccc(CNc2nc(NCCc3ccncc3)c3sccc3n2)cc1 | 26.3 | nt | -1.2 | nt | 69.9* | -0.2
C=CCN1C(=O)CSc2ccc(C(=O)OCC)cc21 | -1.5 | -0.9 | -0.1 | -5.9 | nt | 68.6*
CCCC(=O)Nc1ccc2c(c1)C(=O)N(C)C[C@@H](OC)[C@H](C)CN(Cc1ccc(F)cc1)[C@H](C)CO2 | nt | nt | nt | nt | nt | -9.7
COc1ccc(/C(C)=N/NC(=O)c2cccc(S(=O)(=O)N3CCCC3)c2)c(O)c1 | 81.6* | 0.7 | -3.4 | -1.5 | 66.0* | 9.1
OC(c1ccccc1)(c1ccccc1)C1CCN(CCCOc2ccc(C(F)(F)F)cc2)CC1 | -2.1 | nt | nt | nt | 26.9 | 654.3*
Cc1noc(C)c1NC(=O)Nc1ccc2c(c1)C(=O)N([C@@H](C)CO)C[C@H](C)[C@@H](CN(C)C(=O)NC1CCCCC1)OCCCC[C@H](C)O2 | 30.5[16.7 µM] | nt | 4.8 | nt | 9.8 | -1.2
c1ccc2c(c1)nc(N1CCOCC1)c1ccccc12 | -20.9 | 0.7 | nt | 4.0 | -14.1 | 12.6
O=C(Nc1cccc(F)c1)N1CCCCN2[C@@H](CO)[C@H](c3ccc(C#Cc4ccccc4)cc3)[C@@H]2C1 | nt | nt | -1.5 | nt | 93.5* | -4.7
COc1cccc(C(=O)Nc2ccc3c(c2)C(=O)N(C)C[C@H](OC)[C@@H](C)CN(CCc2ccccc2)[C@H](C)CO3)c1 | 55.4*[16.7 µM] | nt | 2.0 | nt | 47.1 | -45.5
Cc1ccc(/C=C(\C#N)C(=O)Nc2c(C)cccc2C)s1 | nt | 0.9 | nt | 0.4 | nt | 1.1
O=C(NC1CCC1)[C@H]1[C@H](CO)[C@H]2Cn3c(ccc(C4=CCCC4)c3=O)[C@H]2N1C(=O)C1CCC1 | 9.0[16.7 µM] | nt | nt | nt | 2.3 | 7.7
CS(=O)(=O)N1Cc2cc(C(=O)NCC3CCCCC3)nc(-c3cccc(-c4cccnc4)c3)c2[C@@H]1CCO | nt | nt | nt | nt | nt | -16.7
